In paper PMC4344132 (Cell, 2014):
No end group written: not given here.

Experiments:
[1] = tested on: histone H3 acetylation in HeLa cells; experiment: Histone H3 acetylation level in HeLa cells treated with GCN5/PCAF inhibitor; format: cell-based; conditions: Figure S5C
[2] = tested on: AF9 occupancy on MYC in HeLa cells; experiment: AF9 occupancy on MYC in HeLa cells treated with GCN5/PCAF inhibitor; format: cell-based; conditions: Figure S5C
In short: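 HeLa cells (endogenous AF9 has no ChIP-grade antibody, so a line stably expressing Flag-AF9 was used) were treated with the GCN5/PCAF inhibitor. Cells were crosslinked with 1% formaldehyde for 10 min, then quenched with 125 mM glycine. Nuclei were sonicated and immunoprecipitated with 2–4 µg antibody overnight at 4°C, collected with Staph A cells, washed and reverse-crosslinked. MYC DNA was quantified by SYBR Green qPCR. Differences were tested by two-way unpaired Student's t-test.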

[3] = target: human AF9 YEATS (1–138) (human) (UniProt P42568); experiment: ITC
AF9 YEATS domain = target: T1, AF9 YEATS domain (Homo sapiens, UniProt P42568); experiment: Isothermal titration calorimetry; format: binding; conditions: ITC; different frames of the H3K9ac peptides; Figure 4A
T1 sequence (P42568 1-138 limits assumed): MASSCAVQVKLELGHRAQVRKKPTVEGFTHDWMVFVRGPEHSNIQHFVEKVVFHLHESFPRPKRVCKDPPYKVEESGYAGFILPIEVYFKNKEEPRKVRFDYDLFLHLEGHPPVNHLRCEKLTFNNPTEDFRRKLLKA

`Clc1ccc(-c2csc(NN=C3CCCC3)n2)cc1` [CPTH2] was tested, and the “histone H3 acetylation levels” value [1] was “reduced” and the “AF9 occupancy on MYC” value [2] was “reduced”.
“H3K9ac peptide with H3R8 substituted with alanine” showed a fold binding reduction against the H3K9ac peptide [3] of 200 fold.
H3K18ac peptide (ITC) was tested, and the Kd [3] was 11 µM.
Compound H3K27ac peptide (ITC) has a Kd [3] of 7 µM.
In the case of “H3_7–11K9ac: H3K9ac peptide frame 7–11 (ARK(Ac)ST)”, the “binding (in words)” value (AF9 YEATS domain) is reported as “no binding”.
